Measurements as given in ChEMBL document CHEMBL4033784, “Discovery of 1,5-Diphenylpyrazole-3-Carboxamide Derivatives as Potent, Reversible, and Selective Monoacylglycerol Lipase (MAGL) Inhibitors” (J Med Chem, 2018).
Activity calls are given as the source filed them.

Legend:
[1] = tested on: Mus musculus; assay: Effect on 2-AG level in brain of oxaliplatin-induced neuropathic pain 4r5CD-1 albino mouse model at 30 mg/kg, po measured at 1 hr post last dose on day 15 by LC-MS/MS analysis; assay type: functional, organism-based
How it was run: (§1)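 Mice received oxaliplatin 2.4 mg/kg i.p. plus compound 30 mg/kg p.o. or vehicle for 14 days. On day 15 they were decapitated 1 h after the last dose. Brain and spinal cord were washed in PBS and snap-frozen. 2-AG was quantified by LC-MS/MS.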

[2] = tested on: Mus musculus; assay: Antinociceptive activity in po dosed oxaliplatin-induced neuropathic pain 4r5CD-1 albino mouse model assessed as pain relief treated on day 15 post oxaliplatin treatment by cold plate test; assay type: functional, organism-based
How it was run: (§2)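 Male CD-1 mice (22–25 g) received oxaliplatin 2.4 mg/kg i.p. in 5% glucose on days 1-2, 5-9, 12-14. On day 15 a single p.o. dose (10 or 30 mg/kg) suspended in CMC was given. Cold plate at 4 °C ± 1 °C, 60 s cut-off, latency to first paw lick or lift timed after dosing. 10 mice per group over 2 sets, mean ± S.E.M., one-way ANOVA with Bonferroni.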

[3] = tested on: Mus musculus; assay: Antinociceptive activity in oxaliplatin-induced neuropathic pain 4r5CD-1 albino mouse model assessed as reduction in licking latency at 10 mg/kg, po treated on day 15 post oxaliplatin treatment measure at 30 mins post dose by cold plate test; assay type: functional, organism-based; how it was run: as §2
[4] = tested on: Mus musculus; assay: Antinociceptive activity in oxaliplatin-induced neuropathic pain 4r5CD-1 albino mouse model assessed as reduction in cold allodynia at 30 mg/kg, po cotreated with oxaliplatin on day 1 to 14 measured on day 7 and 15 by cold plate test; assay type: functional, organism-based
How it was run: (§3)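 Male CD-1 mice (22–25 g) given oxaliplatin 2.4 mg/kg i.p. in 5% glucose on days 1-2, 5-9, 12-14. Compound suspended in CMC, 30 mg/kg p.o., given on the same schedule. Cold plate held at 4 °C ± 1 °C, 60 s cut-off. Latency to first hind-paw lifting or licking recorded on days 7 and 15, 24 h after the last dose. 10 mice per group over 2 sets, mean ± S.E.M.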

[5] = target: T1, Monoglyceride lipase (Homo sapiens) (UniProt Q99685); conditions: 20 uM
T1 sequence (whole entry): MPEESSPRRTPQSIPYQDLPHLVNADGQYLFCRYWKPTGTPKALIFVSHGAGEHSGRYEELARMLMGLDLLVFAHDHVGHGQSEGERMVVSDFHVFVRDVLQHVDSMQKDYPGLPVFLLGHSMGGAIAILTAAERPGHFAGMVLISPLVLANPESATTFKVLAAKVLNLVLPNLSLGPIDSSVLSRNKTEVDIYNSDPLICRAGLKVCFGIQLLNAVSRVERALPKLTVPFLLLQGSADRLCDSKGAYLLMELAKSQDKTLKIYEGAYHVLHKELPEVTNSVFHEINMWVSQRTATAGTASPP

[6] = tested on: Mus musculus; assay: Effect on 2-AG level in spinal cord of oxaliplatin-induced neuropathic pain 4r5CD-1 albino mouse model at 30 mg/kg, po measured at 1 hr post last dose on day 15 by LC-MS/MS analysis; assay type: functional, organism-based; how it was run: as §1
[7] = tested on: Mus musculus; assay: Antinociceptive activity in oxaliplatin-induced 4r5CD-1 albino mouse assessed as […] pain relief at 30 mg/kg, po cotreated with oxaliplatin on day 1 to 14 measured up to 24 hrs post last on day 15 by cold plate test; assay type: functional, organism-based; how it was run: as §3
[8] = tested on: Mus musculus; assay: Antinociceptive activity in oxaliplatin-induced neuropathic pain 4r5CD-1 albino mouse model assessed as reduction in licking latency at 30 mg/kg, po treated on day 15 post oxaliplatin treatment measure at 30 to 45 mins post dose by cold plate test; assay type: functional, organism-based; how it was run: as §2
[9] = target: T1, Monoglyceride lipase (Homo sapiens); conditions: 20 uM; remark: listed apart in the source
[10] = target: T2, Fatty-acid amide hydrolase 1 (Homo sapiens) (UniProt O00519); assay: Inhibition of recombinant human FAAH using AMC arachidonoylamide as substrate at 10 uM after 30 mins by fluorescence assay relative to control
T2 sequence (whole entry): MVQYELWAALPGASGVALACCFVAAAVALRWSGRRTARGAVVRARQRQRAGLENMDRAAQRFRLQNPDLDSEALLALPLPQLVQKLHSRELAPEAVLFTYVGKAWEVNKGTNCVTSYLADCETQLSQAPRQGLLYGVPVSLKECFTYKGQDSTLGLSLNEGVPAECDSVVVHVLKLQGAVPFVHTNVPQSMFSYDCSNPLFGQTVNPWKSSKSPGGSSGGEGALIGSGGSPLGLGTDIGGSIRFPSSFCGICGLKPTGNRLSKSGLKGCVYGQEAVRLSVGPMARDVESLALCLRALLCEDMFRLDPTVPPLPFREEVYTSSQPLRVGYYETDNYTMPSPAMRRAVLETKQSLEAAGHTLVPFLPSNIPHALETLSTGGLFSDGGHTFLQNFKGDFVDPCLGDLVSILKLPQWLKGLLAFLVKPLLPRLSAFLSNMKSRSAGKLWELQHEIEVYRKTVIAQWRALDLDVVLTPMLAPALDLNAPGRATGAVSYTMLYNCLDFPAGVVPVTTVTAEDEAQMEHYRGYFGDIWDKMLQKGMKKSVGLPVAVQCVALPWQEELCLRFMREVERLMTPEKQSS
How it was run: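 Human recombinant FAAH (0.9 µg/well) in 125 mM Tris pH 9.0 with 1 mM EDTA and 0.1 mg/ml BSA at room temperature. Substrate was AMC arachidonoylamide, final 10 µM. Compound range 200–0.0128 µM. Fluorescence (ex 340/em 460 nm) read after 30 min with no-enzyme blanks subtracted. IC50 from sigmoidal dose-response fit.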

[11] = target: Cannabinoid receptor 2 (Homo sapiens) (UniProt P34972); assay: Displacement of [3H]CP55,940 from human CB2 receptor expressed in CHOK1 cell membranes at 10 uM after 90 mins relative to control
How it was run: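 Membranes expressing hCB1 or hCB2 were incubated in 50 mM Tris-HCl, 2.5 mM EDTA, 5 mM MgCl2 with fatty-acid-free BSA, pH 7.4. Incubation with compound and 0.5 nM [3H]CP55,940 for 90 min at 30 °C. Nonspecific binding defined with 10 µM […]. Samples were filtered on GF/B, washed twelve times with ice-cold buffer, and radioactivity counted.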

Sequence of Cannabinoid receptor 2 (Homo sapiens) (P34972 whole entry): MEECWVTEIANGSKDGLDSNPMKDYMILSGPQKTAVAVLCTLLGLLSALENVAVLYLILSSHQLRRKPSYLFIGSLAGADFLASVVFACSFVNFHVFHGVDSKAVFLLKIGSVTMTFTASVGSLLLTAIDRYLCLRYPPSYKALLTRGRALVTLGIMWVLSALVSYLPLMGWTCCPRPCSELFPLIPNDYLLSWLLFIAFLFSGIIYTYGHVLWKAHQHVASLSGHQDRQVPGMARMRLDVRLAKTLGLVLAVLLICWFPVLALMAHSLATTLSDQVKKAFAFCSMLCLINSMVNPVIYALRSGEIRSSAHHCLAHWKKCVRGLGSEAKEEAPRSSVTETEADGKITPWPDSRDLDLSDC

inhibition [5]: Active
inhibition [9]: Active
inhibition [10]: 7%
inhibition [11]: 35%
Compound: Cc1cccc(Cn2nc(C(=O)N3CCC(Cc4ccccc4)CC3)cc2-c2ccc(O)cc2)c1
Activity [1]: inactive
Activity [2]: Dose-dependent effect
Activity [3]: Active
Activity [4]: Active
Activity [6]: inactive
Activity [7]: Active
Activity [8]: Active
